Results from ChEMBL document CHEMBL3243962, “Antileukemic activity of derivatives of 1,2-dimethyl-3,4-bis(hydroxymethyl)-5-phenylpyrrole bis(N-methylcarbamate)” (J Med Chem, 1979).
The source made the active and inactive calls.

Experiments:
[1] = tested on: Mus musculus; assay: Toxicity in mouse P388 cells allografted CD2F1 mouse assessed as mouse survival at 25 mg/kg, ip of total 9 doses starting 24 hrs post tumor inoculation measured on day 5 of inoculation relative to control; type: organism-based; set-up: dose 25 mg/kg, route intraperitoneal; details: in vivo
Method in brief: (§1)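 Male CD2F1 mice bearing ip P388 leukemia (6×10^6 cells) were dosed ip with nine daily doses in distilled water–Tween 80 suspension, starting 24 h after inoculation. Survivors per group of 6 were counted on day 5, i.e. 4 days after the first dose. Body-weight change of treated minus control mice was also recorded.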

[2] = tested on: Mus musculus; assay: Toxicity in mouse P388 cells allografted CD2F1 mouse assessed as body weight loss at 6.25 mg/kg, ip of total 9 doses starting 24 hrs post tumor inoculation measured on day 5 of inoculation relative to control; type: organism-based; set-up: dose 6.25 mg/kg, route intraperitoneal; details: in vivo
Method in brief: (§2)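 Male CD2F1 mice inoculated ip with 6×10^6 P388 leukemia cells. Compounds given ip as distilled water–Tween 80 suspension, nine daily doses starting 24 h after inoculation; six mice per dose group. Treated-minus-control body-weight change (T − C) and toxicity-day survivors recorded on day 5 (4 days after first dose).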

[3] = tested on: Mus musculus; assay: Toxicity in mouse P388 cells allografted CD2F1 mouse assessed as body weight loss at 25 mg/kg, ip of total 9 doses starting 24 hrs post tumor inoculation measured on day 5 of inoculation relative to control; type: organism-based; set-up: dose 25 mg/kg, route intraperitoneal; details: in vivo; method in brief: as §2
[4] = tested on: Mus musculus; assay: Toxicity in mouse P388 cells allografted CD2F1 mouse assessed as body weight loss at 12.5 mg/kg, ip of total 9 doses starting 24 hrs post tumor inoculation measured on day 5 of inoculation relative to control; type: organism-based; set-up: dose 12.5 mg/kg, route intraperitoneal; details: in vivo; method in brief: as §2
[5] = tested on: Mus musculus; assay: Toxicity in mouse P388 cells allografted CD2F1 mouse assessed as body weight loss at 100 mg/kg, ip of total 9 doses starting 24 hrs post tumor inoculation measured on day 5 of inoculation relative to control; type: organism-based; set-up: dose 100 mg/kg, route intraperitoneal; details: in vivo; method in brief: as §2
[6] = tested on: Mus musculus; assay: Toxicity in mouse P388 cells allografted CD2F1 mouse assessed as body weight loss at 50 mg/kg, ip of total 9 doses starting 24 hrs post tumor inoculation measured on day 5 of inoculation relative to control; type: organism-based; set-up: dose 50 mg/kg, route intraperitoneal; details: in vivo; method in brief: as §2
[7] = tested on: Mus musculus; assay: Toxicity in mouse P388 cells allografted CD2F1 mouse assessed as mouse survival at 12.5 mg/kg, ip of total 9 doses starting 24 hrs post tumor inoculation measured on day 5 of inoculation relative to control; type: organism-based; set-up: dose 12.5 mg/kg, route intraperitoneal; details: in vivo; method in brief: as §1
[8] = tested on: Mus musculus; assay: Toxicity in mouse P388 cells allografted CD2F1 mouse assessed as mouse survival at 100 mg/kg, ip of total 9 doses starting 24 hrs post tumor inoculation measured on day 5 of inoculation relative to control; type: organism-based; set-up: dose 100 mg/kg, route intraperitoneal; details: in vivo; method in brief: as §1
[9] = tested on: P388; assay: Antitumor activity against mouse P388 cells allografted in CD2F1 mouse assessed as increase in mouse survival at 25 mg/kg, ip of total 9 doses starting 24 hrs post tumor inoculation measured on day 5 of inoculation relative to control; type: functional; details: route intraperitoneal
Method in brief: (§3)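 Male CD2F1 mice inoculated ip with 6×10^6 P388 leukemia cells. Dosing was ip as a suspension in distilled water–Tween 80, nine daily doses starting 24 h after inoculation. Activity was read as median survival time of treated vs control mice (% T/C); % T/C ≥ 120 was considered significant. Groups were 6 mice.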

[10] = tested on: P388; assay: Antitumor activity against mouse P388 cells allografted in CD2F1 mouse assessed as increase in mouse survival at 12.5 mg/kg, ip of total 9 doses starting 24 hrs post tumor inoculation measured on day 5 of inoculation relative to control; type: functional; details: route intraperitoneal; method in brief: as §3
[11] = tested on: Mus musculus; assay: Toxicity in mouse P388 cells allografted CD2F1 mouse assessed as mouse survival at 6.25 mg/kg, ip of total 9 doses starting 24 hrs post tumor inoculation measured on day 5 of inoculation relative to control; type: organism-based; set-up: dose 6.25 mg/kg, route intraperitoneal; details: in vivo; method in brief: as §1
[12] = tested on: P388; assay: Antitumor activity against mouse P388 cells allografted in CD2F1 mouse assessed as increase in mouse survival at 6.25 mg/kg, ip of total 9 doses starting 24 hrs post tumor inoculation measured on day 5 of inoculation relative to control; type: functional; details: route intraperitoneal; method in brief: as §3
[13] = tested on: Proteus vulgaris; assay: Antimicrobial activity against Proteus vulgaris ATCC 6380 at 1 mg after 24 hrs by disk sensitivity assay; type: functional, organism-based
Method in brief: (§4)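 Bacteria grown 24 h in trypticase soy broth; 1 mL used to seed a lawn on trypticase soy agar. Sterile 6 mm paper disks carrying 1 mg test compound placed on agar, incubated 24 h at 37 °C, then zone of inhibition around each disk measured.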

[14] = tested on: Enterobacter cloacae; assay: Antimicrobial activity against Enterobacter cloacae ATCC 23355 at 1 mg after 24 hrs by disk sensitivity assay; type: functional, organism-based; method in brief: as §4
[15] = tested on: Serratia marcescens; assay: Antimicrobial activity against Serratia marcescens ATCC 8100 at 1 mg after 24 hrs by disk sensitivity assay; type: functional, organism-based; method in brief: as §4
[16] = tested on: Staphylococcus epidermidis; assay: Antimicrobial activity against Staphylococcus epidermidis ATCC 12228 at 1 mg after 24 hrs by disk sensitivity assay; type: functional, organism-based; method in brief: as §4
[17] = tested on: Staphylococcus aureus; assay: Antimicrobial activity against Staphylococcus aureus ATCC 25923 at 1 mg after 24 hrs by disk sensitivity assay; type: functional, organism-based; method in brief: as §4
[18] = tested on: Klebsiella pneumoniae; assay: Antimicrobial activity against Klebsiella pneumoniae ATCC 23357 at 1 mg after 24 hrs by disk sensitivity assay; type: functional, organism-based; method in brief: as §4
[19] = tested on: Escherichia coli; assay: Antimicrobial activity against Escherichia coli ATCC 25922 at 1 mg after 24 hrs by disk sensitivity assay; type: functional, organism-based; method in brief: as §4
[20] = tested on: Salmonella typhimurium; assay: Antimicrobial activity against Salmonella typhimurium ATCC 14028 at 1 mg after 24 hrs by disk sensitivity assay; type: functional, organism-based; details: Salmonella enterica subsp. enterica serovar Typhimurium; method in brief: as §4
[21] = tested on: P388; assay: Antitumor activity against mouse P388 cells allografted in CD2F1 mouse assessed as increase in mouse survival at 50 mg/kg, ip of total 9 doses starting 24 hrs post tumor inoculation measured on day 5 of inoculation relative to control; type: functional; details: route intraperitoneal; method in brief: as §3
[22] = tested on: Mus musculus; assay: Toxicity in mouse P388 cells allografted CD2F1 mouse assessed as body weight loss at 10 mg/kg, ip of total 9 doses starting 24 hrs post tumor inoculation measured on day 5 of inoculation relative to control; type: organism-based; set-up: dose 10 mg/kg, route intraperitoneal; details: in vivo; method in brief: as §2
[23] = tested on: P388; assay: Antitumor activity against mouse P388 cells allografted in CD2F1 mouse assessed as increase in mouse survival at 20 mg/kg, ip of total 9 doses starting 24 hrs post tumor inoculation measured on day 5 of inoculation relative to control; type: functional; details: route intraperitoneal; method in brief: as §3
[24] = tested on: P388; assay: Antitumor activity against mouse P388 cells allografted in CD2F1 mouse assessed as increase in mouse survival at 40 mg/kg, ip of total 9 doses starting 24 hrs post tumor inoculation measured on day 5 of inoculation relative to control; type: functional; details: route intraperitoneal; method in brief: as §3
[25] = tested on: Mus musculus; assay: Toxicity in mouse P388 cells allografted CD2F1 mouse assessed as body weight loss at 40 mg/kg, ip of total 9 doses starting 24 hrs post tumor inoculation measured on day 5 of inoculation relative to control; type: organism-based; set-up: dose 40 mg/kg, route intraperitoneal; details: in vivo; method in brief: as §2
[26] = tested on: Mus musculus; assay: Toxicity in mouse P388 cells allografted CD2F1 mouse assessed as body weight loss at 20 mg/kg, ip of total 9 doses starting 24 hrs post tumor inoculation measured on day 5 of inoculation relative to control; type: organism-based; set-up: dose 20 mg/kg, route intraperitoneal; details: in vivo; method in brief: as §2
[27] = tested on: P388; assay: Antitumor activity against mouse P388 cells allografted in CD2F1 mouse assessed as increase in mouse survival at 10 mg/kg, ip of total 9 doses starting 24 hrs post tumor inoculation measured on day 5 of inoculation relative to control; type: functional; details: route intraperitoneal; method in brief: as §3
[28] = tested on: Mus musculus; assay: Toxicity in mouse P388 cells allografted CD2F1 mouse assessed as mouse survival at 10 mg/kg, ip of total 9 doses starting 24 hrs post tumor inoculation measured on day 5 of inoculation relative to control; type: organism-based; set-up: dose 10 mg/kg, route intraperitoneal; details: in vivo; method in brief: as §1
[29] = tested on: Mus musculus; assay: Toxicity in mouse P388 cells allografted CD2F1 mouse assessed as mouse survival at 20 mg/kg, ip of total 9 doses starting 24 hrs post tumor inoculation measured on day 5 of inoculation relative to control; type: organism-based; set-up: dose 20 mg/kg, route intraperitoneal; details: in vivo; method in brief: as §1
[30] = tested on: Mus musculus; assay: Toxicity in mouse P388 cells allografted CD2F1 mouse assessed as mouse survival at 5 mg/kg, ip of total 9 doses starting 24 hrs post tumor inoculation measured on day 5 of inoculation relative to control; type: organism-based; set-up: dose 5 mg/kg, route intraperitoneal; details: in vivo; method in brief: as §1
[31] = tested on: P388; assay: Antitumor activity against mouse P388 cells allografted in CD2F1 mouse assessed as increase in mouse survival at 5 mg/kg, ip of total 9 doses starting 24 hrs post tumor inoculation measured on day 5 of inoculation relative to control; type: functional; details: route intraperitoneal; method in brief: as §3
[32] = tested on: Mus musculus; assay: Toxicity in mouse P388 cells allografted CD2F1 mouse assessed as body weight loss at 5 mg/kg, ip of total 9 doses starting 24 hrs post tumor inoculation measured on day 5 of inoculation relative to control; type: organism-based; set-up: dose 5 mg/kg, route intraperitoneal; details: in vivo; method in brief: as §2
[33] = tested on: P388; assay: Antitumor activity against mouse P388 cells allografted in CD2F1 mouse assessed as increase in mouse survival at 100 mg/kg, ip of total 9 doses starting 24 hrs post tumor inoculation measured on day 5 of inoculation relative to control; type: functional; details: route intraperitoneal; method in brief: as §3
[34] = tested on: Mus musculus; assay: Toxicity in mouse P388 cells allografted CD2F1 mouse assessed as mouse survival at 50 mg/kg, ip of total 9 doses starting 24 hrs post tumor inoculation measured on day 5 of inoculation relative to control; type: organism-based; set-up: dose 50 mg/kg, route intraperitoneal; details: in vivo; method in brief: as §1

| Compound | Activity [1] | Activity [2] [g] | Activity [3] [g] | Activity [4] [g] | Activity [5] [g] | Activity [6] [g] | Activity [7] | Activity [8] | T/C [9] [%] | T/C [10] [%] | Activity [11] | T/C [12] [%] | Activity [16] | Activity [17] | T/C [21] [%] | Activity [34] | other results |
| --- | --- | --- | --- | --- | --- | --- | --- | --- | --- | --- | --- | --- | --- | --- | --- | --- | --- |
| CNC(=O)OCc1c(COC(=O)NC)c(-c2ccc(C)cc2)n(C)c1C | Non-toxic | 1.4 | 3.4 | 3.2 | 1.8 | 4.5 | Non-toxic | Toxic | 144 | 144 | Non-toxic | 138 |  |  |  |  |  |
| CNC(=O)OCc1c(COC(=O)NC)c(-c2ccc([N+](=O)[O-])cc2)n(C)c1C | Non-toxic | 2.9 | 5.5 | 4.1 | 4.4 | 6.6 | Non-toxic |  | <90 | 169 | Non-toxic | 153 | inactive | inactive | < 90 |  | Activity [13]: inactive; Activity [14]: inactive; Activity [15]: inactive; Activity [18]: inactive; Activity [19]: inactive; Activity [20]: inactive |
| CNC(=O)OCc1c(COC(=O)NC)c(-c2ccc(Br)cc2)n(C)c1C |  |  |  |  |  |  |  |  |  |  |  |  |  |  |  |  | Activity [22]: 2.8 g; T/C [23]: 155%; T/C [24]: <75%; Activity [25]: 5 g; Activity [26]: 2.8 g; T/C [27]: 146%; Activity [28]: Non-toxic; Activity [29]: Non-toxic; Activity [30]: Non-toxic; T/C [31]: 144%; Activity [32]: 1.8 g |
| CNC(=O)OCc1c(COC(=O)NC)c(-c2ccccc2)n(C)c1C | Non-toxic | 2.5 | 3.9 | 3.3 | 6 | 4.6 | Non-toxic |  | 145 | 130 | Non-toxic | 135 |  |  | 90 | Non-toxic | T/C [33]: <70% |
| CNC(=O)OCc1c(COC(=O)NC)c(-c2ccc(F)cc2)n(C)c1C | Non-toxic | 2.4 | 3.9 | 4.3 | 1.8 | 5.1 | Non-toxic | Toxic | 150 | 130 | Non-toxic | 134 | Active | Active | 132 | Non-toxic |  |
